In brackets after ≈: the same amount, converted by molar mass. Activity calls are given as the source filed them. The rule behind the calls is not given here.
Tests used:
Escherichia coli [1] = assay: Antibacterial activity against Escherichia coli ATCC 3509 after 24 hrs; assay type: functional
Pseudomonas aeruginosa [2] = assay: Antibacterial activity against Pseudomonas aeruginosa ATCC 9027 after 24 hrs; assay type: functional, organism-based
Escherichia coli [3] = assay: Antibacterial activity against Escherichia coli ATCC 3509 at 10 to 100 mg/ml after 24 hrs by disc diffusion method; assay type: functional
Outline: (§1)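 Modified disc diffusion: LB agar plates seeded at 10^6 cells/mL; 6 mm filter discs soaked in 50 µL of compound at 10–100 mg/mL in DMSO or methanol, placed on plates, 37 °C for 24 h. Inhibition zone ≥7 mm scored susceptible. Solvent discs tested; positive controls gentamicine, streptomycine or nystatin discs at 10 mg/mL.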

Candida albicans [4] = assay: Antifungal activity against Candida albicans ATCC 10231 after 24 hrs; assay type: functional
Pseudomonas aeruginosa [5] = assay: Antibacterial activity against Pseudomonas aeruginosa ATCC 9027 at 10 to 100 mg/ml after 24 hrs by disc diffusion method; assay type: functional, organism-based; outline: as §1
Staphylococcus aureus [6] = assay: Antibacterial activity against Staphylococcus aureus ATCC 6538 after 24 hrs; assay type: functional
Bacillus subtilis [7] = assay: Antibacterial activity against Bacillus subtilis ATCC 6633 at 10 to 100 mg/ml after 24 hrs by disc diffusion method; assay type: functional; outline: as §1
Bacillus subtilis [8] = assay: Antibacterial activity against Bacillus subtilis ATCC 6633 after 24 hrs; assay type: functional
Staphylococcus aureus [9] = assay: Antibacterial activity against Staphylococcus aureus ATCC 6538 at 10 to 100 mg/ml after 24 hrs by disc diffusion method; assay type: functional; outline: as §1
Candida albicans [10] = assay: Antifungal activity against Candida albicans ATCC 10231 at 10 to 100 mg/ml after 24 hrs by disc diffusion method; assay type: functional; outline: as §1
[11] = test system: Radical scavenging activity; assay: Antioxidant activity assessed as DPPH radical scavenging activity at 10 to 80 uM; assay type: functional
Outline: (§2)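 DPPH radical scavenging per Blois; compounds 10–80 µM in methanol (some runs 10–200 µM, values reported at 80 µM). Absorbance at 517 nm; scavenging % = (A517 control − A517 sample)/A517 control × 100. Alpha tocopherol as control. Means ± SD of three parallel measurements.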

Liver microsomes = assay: Antioxidant activity in Wistar rat liver microsomes assessed as reduction of lipid peroxidase activity by TBA assay; assay type: functional; set-up: concentration or dose not given beside the values; details: Microsome
Outline: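 TBA assay of lipid peroxidation in liver microsomes isolated from three Wistar rats, following Raj et al.; reduced lipid peroxidase activity taken as antioxidant activity, expressed as %.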

[12] = Metal chelating activity of the compound assessed as ratio of Fe2+ concentration to compound concentration; assay type: functional
Outline: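 Fe3+ reducing activity by modified ferrozine method; [Fe2+] calculated from extinction coefficient 27,900 M-1cm-1 of Fe(ferrozine)2+ complex, expressed as µM Fe2+ per µM compound. Means ± SD of three parallel measurements.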

[13] = test system: Radical scavenging activity; assay: Antioxidant activity assessed as DPPH radical scavenging activity at 11 uM; assay type: functional
Outline: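 DPPH radical scavenging at 11 µM compound in methanol, absorbance at 517 nm; % scavenging calculated from control versus sample A517. Alpha tocopherol control; mean ± SD of three parallel measurements.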

[14] = test system: Radical scavenging activity; assay: Antioxidant activity assessed as DPPH radical scavenging activity at 80 uM; assay type: functional; outline: as §2
[15] = test system: Radical scavenging activity; assay: Antioxidant activity assessed as DPPH radical scavenging activity at 11 to 1000 uM; assay type: functional
Outline: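 DPPH scavenging in methanol, read as loss of absorbance at 517 nm, value obtained over 1000–11 µM compound; % = (A517 control − A517 sample)/A517 control × 100. Alpha tocopherol control; three parallel measurements, means ± SD.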

Compound | MIC (Escherichia coli [1]; ATCC 3509, 24 h) [µg/mL] | MIC (Pseudomonas aeruginosa [2]) | MIC (Candida albicans [4]; ATCC 10231, 24 h) [µg/mL] | MIC (Staphylococcus aureus [6]; ATCC 6538, 24 h) [µg/mL] | MIC (Bacillus subtilis [8]; ATCC 6633, 24 h) [µg/mL] | MIC (Escherichia coli [1]) | MIC (Candida albicans [4]) | MIC (Staphylococcus aureus [6]) | MIC (Bacillus subtilis [8]) | diameter of the inhibition zone (DIZ) (Escherichia coli [3]) | diameter of the inhibition zone (DIZ) (Pseudomonas aeruginosa [5]) | diameter of the inhibition zone (DIZ) (Bacillus subtilis [7]) | diameter of the inhibition zone (DIZ) (Staphylococcus aureus [9]) | diameter of the inhibition zone (DIZ) (Candida albicans [10]) | Activity [11] | Activity (Liver microsomes) | Ratio [12] | Activity [13] [%] | Activity [14] [%] | Activity [15] [%]
O=C1C=CCC(c2cccs2)O1 (racemic) | 20 (≈ 111 µM) | inactive | 25 (≈ 139 µM) | 30 (≈ 166 µM) | 10 (≈ 55.5 µM) |  |  |  |  | 8.5 mm | inactive | 8.5 mm | 8.5 mm | 9 mm |  |  |  |  |  | 
O=C1C=C[C@@H](c2cccs2)O1 |  | inactive |  |  |  | inactive | inactive | inactive | inactive | inactive | inactive | inactive | inactive | inactive | inactive | 54.7% | 0.015 |  |  | 
O=C1C=CC(c2cccs2)O1 (racemic) |  | inactive | 100 (≈ 602 µM) |  |  | inactive |  | inactive | inactive | inactive | inactive | inactive | inactive | 9 mm | inactive | 58.8% | 0.44 |  |  | 
CC1=CC(c2cccs2)OC1=O (racemic) |  | inactive | 25 (≈ 139 µM) |  |  | inactive |  | inactive | inactive | inactive | inactive | inactive | inactive | 7.5 mm |  |  |  | 93.3 |  | 
CC1=CCC(c2cccs2)OC1=O (racemic) | 12 (≈ 61.8 µM) | inactive | 25 (≈ 129 µM) | 25 (≈ 129 µM) |  |  |  |  | inactive | 8 mm | inactive | inactive | 7.5 mm | 12 mm |  |  |  |  |  | 7.11
O=C1C=CC[C@@H](c2cccs2)O1 | 30 (≈ 166 µM) | inactive | 30 (≈ 166 µM) | 50 (≈ 277 µM) | 20 (≈ 111 µM) |  |  |  |  | 8.5 mm | inactive | 8.5 mm | 7 mm | 7 mm | 14% | inactive | 0 |  |  | 

Now from value to compound, other results behind:

MIC (Escherichia coli [1]; ATCC 3509, 24 h) [µg/mL] | MIC (Pseudomonas aeruginosa [2]) | MIC (Candida albicans [4]; ATCC 10231, 24 h) [µg/mL] | MIC (Staphylococcus aureus [6]; ATCC 6538, 24 h) [µg/mL] | MIC (Bacillus subtilis [8]; ATCC 6633, 24 h) [µg/mL] | MIC (Escherichia coli [1]) | MIC (Candida albicans [4]) | MIC (Staphylococcus aureus [6]) | MIC (Bacillus subtilis [8]) | Compound | diameter of the inhibition zone (DIZ) (Escherichia coli [3]) | diameter of the inhibition zone (DIZ) (Pseudomonas aeruginosa [5]) | diameter of the inhibition zone (DIZ) (Bacillus subtilis [7]) | diameter of the inhibition zone (DIZ) (Staphylococcus aureus [9]) | diameter of the inhibition zone (DIZ) (Candida albicans [10]) | Activity [11] | Activity (Liver microsomes) | Ratio [12] | Activity [13] [%] | Activity [14] [%] | Activity [15] [%]
 | inactive |  |  |  | inactive | inactive | inactive | inactive | O=C1C=CC[C@H](c2ccco2)O1 | inactive | inactive | inactive | inactive | inactive | inactive | 9% | 0.0092 |  |  | 
 | inactive |  |  |  | inactive | inactive | inactive | inactive | O=C1C=CC[C@@H](c2ccco2)O1 | inactive | inactive | inactive | inactive | inactive |  | 7.45% | 0 |  | 38 | 

— ChEMBL document CHEMBL2069265, “Synthesis and biological evaluation of optically active conjugated γ- and δ-lactone derivatives” (2012)
